Experimental data published in the M2OR odorant receptor database.
Substitutions are numbered along the chain they refer to.

Assays:
Details in all cases: stereoisomer not certain
[1] = molecular target: T1, OR4L1 (Homo sapiens) (UniProt Q8NH43)
T1 sequence (whole entry): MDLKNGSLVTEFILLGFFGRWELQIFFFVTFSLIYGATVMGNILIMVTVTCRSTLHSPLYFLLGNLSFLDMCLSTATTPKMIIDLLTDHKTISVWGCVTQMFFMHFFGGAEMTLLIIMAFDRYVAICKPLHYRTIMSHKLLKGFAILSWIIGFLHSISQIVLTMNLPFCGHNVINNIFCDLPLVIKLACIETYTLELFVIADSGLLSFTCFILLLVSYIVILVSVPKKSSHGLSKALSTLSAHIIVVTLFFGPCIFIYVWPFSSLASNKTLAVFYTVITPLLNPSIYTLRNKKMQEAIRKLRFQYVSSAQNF
Summary of the method: (§1)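 Values were gathered from published papers (main text and supplementary material), with extra details requested from the original authors when needed, and checked for typos and inconsistencies. Each receptor–molecule pair is called responsive (active) if the original authors judged the measured signal statistically different from baseline, and non-responsive (inactive) otherwise. Assay methods varied by source, often transient mammalian cell-line luciferase assays. Recorded details include cell line, G-protein, co-transfected protein and tags.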

[2] = molecular target: T2, OR4M1 (Homo sapiens) (UniProt Q8NGD0)
T2 sequence (whole entry): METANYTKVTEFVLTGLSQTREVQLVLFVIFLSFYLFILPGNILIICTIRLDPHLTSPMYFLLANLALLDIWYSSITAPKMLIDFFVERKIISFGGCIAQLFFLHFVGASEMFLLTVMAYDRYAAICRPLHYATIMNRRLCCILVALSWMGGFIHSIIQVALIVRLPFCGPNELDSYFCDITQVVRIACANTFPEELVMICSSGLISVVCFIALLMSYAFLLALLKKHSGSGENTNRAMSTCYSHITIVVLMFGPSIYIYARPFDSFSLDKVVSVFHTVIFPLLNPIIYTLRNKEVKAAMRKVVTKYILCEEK
Summary of the method: as §1

[3] = molecular target: T3, OR4M2 (Homo sapiens) (UniProt Q8NGB6)
T3 sequence (whole entry): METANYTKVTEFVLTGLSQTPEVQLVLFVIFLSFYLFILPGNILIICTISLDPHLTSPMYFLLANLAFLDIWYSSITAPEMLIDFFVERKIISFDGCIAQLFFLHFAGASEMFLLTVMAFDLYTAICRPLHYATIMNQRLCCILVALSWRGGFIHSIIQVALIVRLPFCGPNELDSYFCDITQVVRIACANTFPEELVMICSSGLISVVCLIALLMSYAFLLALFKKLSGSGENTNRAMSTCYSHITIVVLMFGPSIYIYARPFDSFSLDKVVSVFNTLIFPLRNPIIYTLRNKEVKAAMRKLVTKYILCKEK
Summary of the method: as §1

[4] = molecular target: OR4M2B (Homo sapiens) (UniProt A0A0X1KG70)
Chain of OR4M2B (Homo sapiens) (A0A0X1KG70 whole entry): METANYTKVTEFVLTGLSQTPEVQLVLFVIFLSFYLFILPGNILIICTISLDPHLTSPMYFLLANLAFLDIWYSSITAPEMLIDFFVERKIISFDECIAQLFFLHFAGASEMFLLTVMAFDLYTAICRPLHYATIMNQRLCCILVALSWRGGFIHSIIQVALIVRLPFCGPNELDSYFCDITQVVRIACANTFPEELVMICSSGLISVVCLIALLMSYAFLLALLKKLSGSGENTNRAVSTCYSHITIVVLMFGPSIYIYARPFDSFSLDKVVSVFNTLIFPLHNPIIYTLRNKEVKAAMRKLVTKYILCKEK
Summary of the method: as §1

[5] = molecular target: T4, OR4N2 (Homo sapiens) (UniProt Q8NGD1)
T4 sequence (whole entry): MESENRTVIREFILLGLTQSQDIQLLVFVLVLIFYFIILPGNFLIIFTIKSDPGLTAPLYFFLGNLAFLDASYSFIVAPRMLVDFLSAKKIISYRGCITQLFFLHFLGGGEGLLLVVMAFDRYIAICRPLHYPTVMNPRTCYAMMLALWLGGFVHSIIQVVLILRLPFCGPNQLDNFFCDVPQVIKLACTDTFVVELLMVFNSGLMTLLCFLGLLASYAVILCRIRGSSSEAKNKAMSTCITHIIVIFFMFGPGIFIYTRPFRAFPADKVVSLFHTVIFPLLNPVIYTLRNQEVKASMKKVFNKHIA
Summary of the method: as §1

[6] = system: T5, OR4KH
T5 sequence (whole entry): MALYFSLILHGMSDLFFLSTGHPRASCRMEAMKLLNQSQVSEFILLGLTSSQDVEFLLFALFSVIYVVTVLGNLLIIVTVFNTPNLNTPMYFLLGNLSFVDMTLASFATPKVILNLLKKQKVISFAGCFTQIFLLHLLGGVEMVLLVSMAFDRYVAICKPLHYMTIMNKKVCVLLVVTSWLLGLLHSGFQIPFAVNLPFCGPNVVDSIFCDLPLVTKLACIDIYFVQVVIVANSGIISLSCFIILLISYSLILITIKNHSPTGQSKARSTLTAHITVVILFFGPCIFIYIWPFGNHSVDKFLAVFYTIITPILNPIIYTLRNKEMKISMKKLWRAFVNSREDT
Summary of the method: as §1

[7] = system: T6, OR4L1
T6 sequence (whole entry): T1 sequence (whole entry) with R52S
Summary of the method: as §1

[8] = system: T7, OR4M1 H277N V279L L284H
T7 sequence (whole entry): T2 sequence (whole entry) with H277N, V279L, L284H
Summary of the method: as §1

[9] = system: T8, OR4N2 A57V I76T
T8 sequence (whole entry): T4 sequence (whole entry) with A57V, I76T
Summary of the method: as §1

[10] = system: T9, OR4N2 R260C F279L R290H
T9 sequence (whole entry): T4 sequence (whole entry) with R260C, F279L, R290H
Summary of the method: as §1

Measured: odorant receptor agonist call

CC1CCCCCCCCCCCCC(=O)C1 (configuration not stated)
inactive: [1] | [2] | [3] | [4] | [5]

CCC(S)C(C)CO (configuration not stated)
inactive: [1] | [2] | [3] | [5]

CC1=C(O)C(=O)C(C)O1 (configuration not stated)
inactive: [6] | [1] | [7] | [2] | [8] | [3] | [5] | [9] | [10]

CCCCCC(=O)C(C)C(C)=O (configuration not stated)
inactive: [1] | [2] | [3] | [5]

O=c1ccc2ccccc2o1
inactive: [5]

CCC1OC(=O)C(O)=C1C (configuration not stated)
inactive: [6] | [1] | [7] | [2] | [8] | [3] | [5] | [9] | [10]

CC1=C(O)C(=O)OC1C (configuration not stated)
inactive: [6] | [1] | [7] | [2] | [8] | [3] | [5] | [9] | [10]

CCCCC(S)C(C)CO (configuration not stated)
inactive: [1] | [2] | [3] | [5]

CC(=O)c1c(C)c([N+](=O)[O-])c(C(C)(C)C)c([N+](=O)[O-])c1C
inactive: [1] | [2] | [3] | [4] | [5]

CCCCCCC=CCCC=O
inactive: [1] | [7] | [2] | [8] | [3] | [5] | [9] | [10]

CC1=NC(C)C(C)S1 (configuration not stated)
inactive: [6] | [1] | [7] | [2] | [8] | [3] | [5] | [9] | [10]

CCC1OC(C)=C(O)C1=O (configuration not stated)
inactive: [6] | [1] | [7] | [2] | [8] | [3] | [5] | [9] | [10]

CCCC(S)CCOC(C)=O (configuration not stated)
inactive: [6] | [1] | [7] | [2] | [8] | [3] | [5] | [9] | [10]

Cc1cnc(C)c(C)n1
inactive: [6] | [1] | [7] | [2] | [8] | [3] | [5] | [9] | [10]

CCCCCC(S)C(C)CO (configuration not stated)
inactive: [1] | [2] | [3] | [5]

CC(CO)CS (configuration not stated)
inactive: [1] | [2] | [3] | [5]
